Activity calls are given as the source filed them. No cut-off for these calls is given here.
What was measured:
VL51 [1] = experiment: Induction of cell cycle arrest in human VL51 cells assessed as accumulation of cells at M phase by measuring p-Histone H3 positive cells incubated for 24 hrs by PI staining based flow cytometry analysis; assay type: functional; conditions: dose 0.5-1 µM
SU-DHL10 = experiment: Antiproliferative activity against human SU-DHL-10 cells assessed as cell growth inhibition measured after 72 hrs by MTT assay; assay type: functional, cell-based; conditions: SU-DHL10, 72 h
In short: (§1)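 Lymphoma cells grown in RPMI-1640 with 20% FBS, seeded at 5,000–10,000 cells/well by doubling time. Doses 0–10 μM, 1:2 serial dilution, DMSO ≤0.1%, 72 h at 37 °C, 5% CO2. MTT (5 mg/mL stock) added for 4 h, SDS lysis, A570 read against medium-only blanks. IC50 from triplicate assays.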

DU-145 = experiment: Antiproliferative activity against human DU-145 cells assessed as growth inhibition incubated for 72 hrs by MTT assay; assay type: functional
NCI/ADR-RES = experiment: Antiproliferative activity against human NCI-ADR-RES cells assessed as growth inhibition incubated for 72 hrs by MTT assay; assay type: functional
SF-295 = experiment: Antiproliferative activity against human SF-295 cells assessed as growth inhibition incubated for 72 hrs by MTT assay; assay type: functional
A549 [2] = experiment: Induction of cell cycle arrest in human A549 cells assessed as accumulation of cells at G2/M phase at 1 uM incubated for 24 hrs by PI staining based flow cytometry analysis; assay type: functional
In short: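 Seeding in 6-well plates, 2 mL medium: A549 5×10^4, CCRF-CEM 2.5×10^5, VL51 2.0×10^5. 24 h treatment, A549 detached with trypsin-EDTA. Cells fixed in 70% ice-cold ethanol, PI-labelled, analysed by flow cytometry. Mean of two independent experiments.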

SK-OV-3 = experiment: Antiproliferative activity against human SK-OV-3 cells assessed as growth inhibition incubated for 72 hrs by MTT assay; assay type: functional
OVCAR-8 = experiment: Antiproliferative activity against human OVCAR-8 cells assessed as growth inhibition incubated for 72 hrs by MTT assay; assay type: functional
HCT-116 = experiment: Antiproliferative activity against human HCT-116 cells assessed as growth inhibition incubated for 72 hrs by MTT assay; assay type: functional
MDA-MB-231 = experiment: Antiproliferative activity against human MDA-MB-231 cells assessed as growth inhibition incubated for 72 hrs by MTT assay; assay type: functional
Tubulin = experiment: Inhibition of tubulin assembly (unknown origin); assay type: protein-complex assay, Homo sapiens
MDA-MB-468 = experiment: Antiproliferative activity against human MDA-MB-468 cells assessed as growth inhibition incubated for 72 hrs by MTT assay; assay type: functional
UACC-62 = experiment: Antiproliferative activity against human UACC-62 cells assessed as growth inhibition incubated for 72 hrs by assay; assay type: functional
HCT-15 = experiment: Antiproliferative activity against human HCT-15 cells assessed as growth inhibition incubated for 72 hrs by MTT assay; assay type: functional
LOX IMVI = experiment: Antiproliferative activity against human LOX IMVI cells assessed as growth inhibition incubated for 72 hrs by MTT assay; assay type: functional
[3] = Antiproliferative activity against human MINO cells assessed as cell growth inhibition measured after 72 hrs by MTT assay; assay type: functional, cell-based
In short: (§2)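 Lymphoma cells in RPMI-1640 with 20% FBS, seeded at 5,000–10,000 cells/well depending on doubling time. Exposed for 72 h at 37 °C, 5% CO2 to a 1:2 serial dilution from 0 to 10 μM (DMSO ≤0.1%). MTT from a 5 mg/mL stock was added for 4 h, cells were lysed with 25% SDS, and A570 was read against medium-only blanks. IC50 from triplicate assays.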

CAKI-1 = experiment: Antiproliferative activity against human CAKI-1 cells assessed as growth inhibition incubated for 72 hrs by MTT assay; assay type: functional
[4] = Cytotoxicity against resting human PBL cells assessed as inhibition of cell growth measured after 72 hrs by MTT assay; assay type: toxicity, cell-based; conditions: resting human peripheral blood lymphocytes (PBL)
KM12 = experiment: Antiproliferative activity against human KM12 cells assessed as growth inhibition incubated for 72 hrs by MTT assay; assay type: functional
K562 = experiment: Antiproliferative activity against human K562 cells assessed as growth inhibition incubated for 72 hrs by MTT assay; assay type: functional
SNB-75 = experiment: Antiproliferative activity against human SNB-75 cells assessed as growth inhibition incubated for 72 hrs by MTT assay; assay type: functional
HCC 2998 = experiment: Antiproliferative activity against human HCC 2998 cells assessed as growth inhibition incubated for 72 hrs by MTT assay; assay type: functional
A498 = experiment: Antiproliferative activity against human A498 cells assessed as growth inhibition incubated for 72 hrs by MTT assay; assay type: functional
COLO 205 = experiment: Antiproliferative activity against human COLO 205 cells assessed as growth inhibition incubated for 72 hrs by MTT assay; assay type: functional
VL51 [5] = experiment: Induction of mitochondrial membrane potential depolarization in human VL51 cells at 0.5 to 1 uM measured after 24 hrs by JC-1 fluorescent dye based flow cytometry analysis; assay type: functional, cell-based; conditions: dose 0.5-1 µM
In short: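 VL51 cells treated 24 h at 0.5 and 1.0 μM, labelled with JC-1, analysed by flow cytometry in FL1 and FL2 channels.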

RXF 393 = experiment: Antiproliferative activity against human RXF 393 cells assessed as growth inhibition incubated for 72 hrs by MTT assay; assay type: functional
VL51 [6] = experiment: Antiproliferative activity against human VL51 cells assessed as cell growth inhibition measured after 72 hrs by MTT assay; assay type: functional, cell-based; conditions: VL51, 72 h; in short: as §1
VL51 [7] = experiment: Induction of apoptosis in human VL51 cells assessed as increase in apoptotic cells incubated for 48 hrs by annexin V-FITC and PI staining based flow cytometry analysis; assay type: functional, cell-based; conditions: dose 1-5 µM
In short: (§3)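 Cells exposed to several concentrations for 48 h, then stained with annexin V-FITC and PI and read by flow cytometry (FL1/FL3). Apoptotic cells = annexin V-positive plus annexin V/PI double-positive. Mean of three independent experiments.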

NCI-H23 = experiment: Antiproliferative activity against human NCI-H23 cells assessed as growth inhibition incubated for 72 hrs by MTT assay; assay type: functional
MOLT-4 = experiment: Antiproliferative activity against human MOLT-4 cells assessed as growth inhibition incubated for 72 hrs by MTT assay; assay type: functional
CCRF-CEM = experiment: Induction of apoptosis in human CCRF-CEM cells assessed as increase in apoptotic cells incubated for 48 hrs by annexin V-FITC and PI staining based flow cytometric analysis; assay type: functional, cell-based; conditions: dose 1-5 µM; in short: as §3
[8] = Antiproliferative activity against human HBL1 cells assessed as cell growth inhibition measured after 72 hrs by MTT assay; assay type: functional, cell-based; conditions: HBL1, 72 h; in short: as §2
ACHN = experiment: Antiproliferative activity against human ACHN cells assessed as growth inhibition incubated for 72 hrs by MTT assay; assay type: functional
PC-3 = experiment: Antiproliferative activity against human PC-3 cells assessed as growth inhibition incubated for 72 hrs by MTT assay; assay type: functional
A549 [9] = experiment: Antiproliferative activity against human A549 cells assessed as growth inhibition incubated for 72 hrs by MTT assay; assay type: functional

Row | SMILES | Activity (VL51 [1]) | IC50 (SU-DHL10) [nM] | GI50 (DU-145) [nM] | GI50 (NCI/ADR-RES) [nM] | GI50 (SF-295) [nM] | Activity (A549 [2]) | GI50 (SK-OV-3) [nM] | GI50 (OVCAR-8) [nM] | GI50 (HCT-116) [nM] | GI50 (MDA-MB-231) [nM] | IC50 (Tubulin) [nM] | GI50 (MDA-MB-468) [nM] | GI50 (UACC-62) [nM] | GI50 (HCT-15) [nM] | GI50 (LOX IMVI) [nM] | IC50 [3] [nM] | GI50 (CAKI-1) [nM] | IC50 at 72 h [4] [nM] | GI50 (KM12) [nM] | GI50 (K562) [nM] | other results
1 | COc1ccc(Cn2cc3c(c2-c2cc(OC)c(OC)c(OC)c2)CCCc2cnoc2-3)cc1 | Dose-Dependent Effect | 1800 | 4110 | 540 | 510 | Active | 4180 | 4300 | 390 | 2540 | > 20000 | 560 | 910 | 480 | 990 | 900 | 490 | > 10000 | 690 | 420 | GI50 (SNB-75): 870 nM; GI50 (HCC 2998): 1610 nM; GI50 (A498): 690 nM; GI50 (COLO 205): 1450 nM; Activity (VL51 [5]): Active; GI50 (RXF 393): 660 nM; IC50 (VL51 [6]): 400 nM; Activity (VL51 [7]): Dose-Dependent Effect; GI50 (NCI-H23): 2620 nM; GI50 (MOLT-4): 800 nM; Activity (CCRF-CEM): Dose-Dependent Effect; IC50 [8]: 1000 nM; GI50 (ACHN): 900 nM; GI50 (PC-3): 850 nM; GI50 (A549 [9]): 2340 nM
2 | COc1ccc(Cn2cc3c(c2-c2cc(OC)c(OC)c(OC)c2)CCCc2cnoc2-3)cc1N | Dose-Dependent Effect | 500 | 840 | 600 | 500 | Active | 680 | 1570 | 400 | 1150 | 18000 | 650 | 430 | 530 | 700 | 400 | 580 | > 10000 | 560 | 390 | GI50 (SNB-75): 380 nM; GI50 (HCC 2998): 1660 nM; GI50 (A498): 360 nM; GI50 (COLO 205): 380 nM; Activity (VL51 [5]): Active; GI50 (RXF 393): 450 nM; IC50 (VL51 [6]): 100 nM; Activity (VL51 [7]): Dose-Dependent Effect; GI50 (NCI-H23): 1340 nM; GI50 (MOLT-4): 650 nM; Activity (CCRF-CEM): Dose-Dependent Effect; IC50 [8]: 500 nM; GI50 (ACHN): 690 nM; GI50 (PC-3): 430 nM; GI50 (A549 [9]): 950 nM
